Data: publication PMC5573908 (Diabetes, Obesity & Metabolism, 2017)

Key:
subjects with obesity = experiment: Safety and tolerability; assay type: in vivo, human
Outline: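 Safety was followed through both 12-week periods of randomised crossover s.c. weekly dosing (0.25, 0.5, then 1.0 mg, 4 weeks each) versus matching placebo. Assessments were adverse events, hypoglycaemic events and blood pressure.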

[1] = Multiple-dose pharmacokinetics of semaglutide; assay type: in vivo, human
Outline: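 Test compound (1.34 mg/mL) was given s.c. once weekly at 0.25 mg for 4 weeks, 0.5 mg for 4 weeks, then 1.0 mg for 4 weeks. Steady-state trough concentrations were taken after 4, 8 and 12 weeks. After a further clinic 1.0 mg dose, steady-state parameters were derived from 0–168 h concentration-time curves.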

[2] = 12 weeks, once-weekly s.c. escalated to 1.0 mg

In the case of CC[C@H](C)[C@H](NC(=O)[C@H](Cc1ccccc1)NC(=O)[C@H](CCC(=O)O)NC(=O)[C@H](CCCCNC(=O)COCCOCCNC(=O)COCCOCCNC(=O)CC[C@H](NC(=O)CCCCCCCCCCCCCCCCC(=O)O)C(=O)O)NC(=O)[C@H](C)NC(=O)[C@H](C)NC(=O)[C@H](CCC(N)=O)NC(=O)CNC(=O)[C@H](CCC(=O)O)NC(=O)[C@H](CC(C)C)NC(=O)[C@H](Cc1ccc(O)cc1)NC(=O)[C@H](CO)NC(=O)[C@H](CO)NC(=O)[C@@H](NC(=O)[C@H](CC(=O)O)NC(=O)[C@H](CO)NC(=O)[C@@H](NC(=O)[C@H](Cc1ccccc1)NC(=O)[C@@H](NC(=O)CNC(=O)[C@H](CCC(=O)O)NC(=O)C(C)(C)NC(=O)[C@@H](N)Cc1cnc[nH]1)[C@@H](C)O)[C@@H](C)O)C(C)C)C(=O)N[C@@H](C)C(=O)N[C@@H](Cc1c[nH]c2ccccc12)C(=O)N[C@@H](CC(C)C)C(=O)N[C@H](C(=O)N[C@@H](CCCNC(=N)N)C(=O)NCC(=O)N[C@@H](CCCNC(=N)N)C(=O)NCC(=O)O)C(C)C [semaglutide], the “Severe or blood glucose-confirmed symptomatic hypoglycaemic events” value (subjects with obesity; 12 weeks) is reported as “No severe or blood glucose‐confirmed symptomatic hypoglycaemic events were reported”, the “Serious AEs” value (subjects with obesity; [2]) is reported as “no serious AEs were reported” and the “Severity of AEs” value (subjects with obesity; [2]) is reported as “mild or moderate”. The “Observed mean changes from baseline in systolic and diastolic blood pressure” value (subjects with obesity; week 12, either treatment) was at most 2 mm Hg, the “Mean trough value (CV)” value ([1]; 0.25 mg s.c. once-weekly, after 4 weeks of treatment) was 4.64 (32.5) nmol/L and the “Mean trough value (CV)” value ([1]; 0.5 mg s.c. once-weekly, after 8 weeks of treatment) was 10.25 (23.3) nmol/L. For the same compound, the “Mean trough value (CV)” value ([1]; 1.0 mg s.c. once-weekly, after 12 weeks of treatment) was 19.73 (21.9) nmol/L.
